Results on ten molecules are retold here after ChEMBL document CHEMBL1821623, “Anti-influenza virus polyketides from the acid-tolerant fungus Penicillium purpurogenum JS03-21” (J Nat Prod, 2011).

Test [1] concerns Influenza A virus. As to the kind of experiment: Antiviral activity against Influenza A virus H1N1 infected in MDCK cells assessed as compound concentration required for inhibiting influenza virus yield at 48 h post-infection by crystal violet staining based CPE inhibition assay. The class given is functional, organism-based. Put shortly: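 CPE-inhibition assay against influenza A (H1N1). Ribavirin was the positive control. Activity was reported as an IC50 in μM.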

Test [2] relates to OVCAR-3. Briefly: Cytotoxicity against human OVCAR3 cells. The class given is functional.

With `NC(=O)c1ncn([C@@H]2O[C@H](CO)[C@@H](O)[C@H]2O)n1` [RIBAVIRIN], the IC50 in test [1] stood at 101 µM.

With `C/C=C/C1=CC2=CC(=O)[C@@](C)(OC(=O)c3c(C)cc(O)cc3O)C(=O)[C@@]2(O)[C@@H](O)O1` [PURPURQUINONE A], in test [1], the IC50 was more than 200 µM.

As for `CC1=C(O)C(=O)c2cc(O)c(O)cc2C1=O`, the IC50 in test [1] was more than 200 µM.

`CCC[C@]1(OC)OC(=O)c2c1cc(O)c(O)c2C` [PURPURESTER A]: in test [1], the IC50 worked out at 85.3 µM.

On to `CCCCC[C@@H]1Cc2cc(O)c(C(=O)O)c3c2[C@H](C[C@]2(OC[C@H](CC(=O)C(C)(CC)C(=O)OC)[C@H]2C)O3)O1` (stereo not given in full) [BERKELIC ACID], for which the concentration for 50% growth inhibition (GI50) in test [2] was 0.091 µM.

`C/C=C/C1=CC2=CC(=O)[C@@](C)(OC(=O)c3c(C)cc(O)cc3O)C(=O)[C@@]2(O)CO1`: the IC50 in test [1] turned out to be 64 µM.

Turning to `O=Cc1cc(C(=O)O)cc(O)c1C(=O)c1c(O)cccc1O`, the IC50 in test [1] came out at 58.6 µM.

For the molecule `C/C=C/C1=CC2=CC(=O)[C@@](C)(OC(=O)c3c(O)cc(O)c(O)c3C)C(=O)[C@@]2(O)[C@@H](O)O1` [PURPURQUINONE B], the IC50 in test [1] was found to be 61.3 µM.

Turning to `C/C=C/C1=CC2=CC(=O)[C@@](C)(OC(=O)c3c(C)cc(O)cc3O)C(=O)C2=CO1`, the IC50 in test [1] is more than 200 µM.

Regarding `CC/C=C1\OC(=O)c2c1cc(O)c(O)c2C` [PURPURESTER B], the IC50 in test [1] was more than 200 µM.

A word on the IC50: it is the midpoint of a concentration-inhibition curve. What is called GI50 is the concentration giving 50% growth inhibition. A high value points to lower sensitivity of the cells.
